Results taken from ChEMBL document CHEMBL4334445, “Caspase-Dependent Apoptosis in Prostate Cancer Cells and Zebrafish by Corchorusoside C from Streptocaulon juventas” (J Nat Prod, 2019).
Calls of active or inactive are those of the source. The calls are words filed in the database; no cut-off is given here.

How the values were obtained:
DU-145 [1] = test: Induction of apoptosis in human DU145 cells assessed as decrease in number of cells at 0.003 to 0.3 uM measured upto 72 hrs by microscopic analysis; format: functional, cell-based
[2] = Toxicity in 24 hrs post fertilized zebrafish embryo assessed as effect on brain development at 50 uM measured after 24 hrs by microscopic analysis; design: species or system Danio rerio; details: in vivo
Procedure, shortened: (§1)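 Embryos raised at 28 °C to 24 hpf, then exposed to 50 μM in 1% DMSO in water (vehicle control) for 24 h; larvae examined and photographed by light microscopy for developmental morphology.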

[3] = Toxicity in 24 hrs post fertilized zebrafish embryo assessed as effect on vasculature at 50 uM measured after 24 hrs by microscopic analysis; design: species or system Danio rerio; details: in vivo; procedure, shortened: as §1
[4] = Toxicity in 24 hrs post fertilized zebrafish embryo assessed as effect on heart development at 50 uM measured after 24 hrs by microscopic analysis; design: species or system Danio rerio; details: in vivo; procedure, shortened: as §1
[5] = Toxicity in 24 hrs post fertilized zebrafish embryo assessed as effect on gut development at 50 uM measured after 24 hrs by microscopic analysis; design: species or system Danio rerio; details: in vivo; procedure, shortened: as §1
[6] = Toxicity in 24 hrs post fertilized zebrafish embryo assessed as effect on trunk development at 50 uM measured after 24 hrs by microscopic analysis; design: species or system Danio rerio; details: in vivo; procedure, shortened: as §1
[7] = Toxicity in 24 hrs post fertilized zebrafish embryo assessed as effect on tail development at 50 uM measured after 24 hrs by microscopic analysis; design: species or system Danio rerio; details: in vivo; procedure, shortened: as §1
HT-29 = test: Cytotoxicity against human HT-29 cells assessed as reduction in cell viability measured after 72 hrs by SRB assay; format: functional, cell-based
HeLa = test: Cytotoxicity against human HeLa cells assessed as reduction in cell viability measured after 72 hrs by SRB assay; format: functional, cell-based
DU-145 [8] = test: Cytotoxicity against human DU145 cells assessed as reduction in cell viability measured after 72 hrs by SRB assay; format: functional, cell-based
PC-3 = test: Cytotoxicity against human PC3 cells assessed as reduction in cell viability measured after 72 hrs by SRB assay; format: functional, cell-based
MCF7 = test: Cytotoxicity against human MCF7 cells assessed as reduction in cell viability measured after 72 hrs by SRB assay; format: functional, cell-based; details: for IC50: MCF7, 72 h
MDA-MB-231 = test: Cytotoxicity against human MDA-MB-231 cells assessed as reduction in cell viability measured after 72 hrs by SRB assay; format: functional, cell-based; details: MDA-MB-231, 72 h
[9] = Cytotoxicity against human CCD-112CoN cells assessed as reduction in cell viability measured after 72 hrs by SRB assay; format: cell-based
[10] = Selectivity index, ratio of IC50 for human CCD-112CoN cells to IC50 for human HT-29 cells
DU-145 [11] = test: Cytotoxicity against human DU145 cells assessed as reduction in cell viability measured after 24 hrs by SRB assay; format: functional, cell-based; details: DU-145, 24 h
Procedure, shortened: (§2)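 DU-145 cells seeded at 5×10^4 cells/mL, compound 30–3×10^-4 μM for 24 or 48 h at 37 °C, 5% CO2; TCA fixation, 0.4% SRB staining, Tris-base solubilisation, absorbance 515 nm; timed IC50 by non-linear regression.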

DU-145 [12] = test: Cytotoxicity against human DU145 cells assessed as reduction in cell viability measured after 48 hrs by SRB assay; format: functional, cell-based; details: DU-145, 48 h; procedure, shortened: as §2
DU-145 [13] = test: Cell cycle arrest in human DU145 cells assessed as decrease in G1 phase population at 0.005 to 5 uM after 24 hrs by RNase/propidium iodide staining based FACScalibur flow cytometry analysis; format: functional
Procedure, shortened: (§3)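 DU-145 cells in 6-cm plates treated 0.005–5 μM for 24 h; trypsinised, fixed in 70% ethanol, RNase incubation 1 h at 37 °C, propidium iodide stained; flow cytometry, excitation 488 nm, emission 617 nm; percentage of cells per phase vs control; two independent experiments.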

DU-145 [14] = test: Induction of apoptosis in human DU145 cells assessed as cell shrinkage at 0.003 to 0.3 uM measured upto 72 hrs by microscopic analysis; format: functional, cell-based
DU-145 [15] = test: Induction of apoptosis in human DU145 cells assessed as increase in apoptotic cells at 0.003 to 0.3 uM measured upto 72 hrs by microscopic analysis; format: functional, cell-based
DU-145 [16] = test: Induction of morphological changes in human DU145 cells assessed as apoptotic cell death at 0.003 to 0.3 uM measured upto 72 hrs by microscopic analysis; format: functional, cell-based
DU-145 [17] = test: Induction of apoptosis in human DU145 cells assessed as cell detachment from monolayer surface at 0.003 to 0.3 uM measured upto 72 hrs by microscopic analysis; format: functional, cell-based
DU-145 [18] = test: Cell cycle arrest in human DU145 cells assessed as increase in sub-G1 phase population at 0.005 to 5 uM after 24 hrs by RNase/propidium iodide staining based FACScalibur flow cytometry analysis; format: functional; procedure, shortened: as §3
DU-145 [19] = test: Induction of mitochondrial membrane potential loss in human DU145 cells after 2 hrs by JC1 staining based fluorescence assay; format: functional, cell-based; details: DU-145, 2 h
DU-145 [20] = test: Decrease in NF-KappaB p50 subunit expression in human DU145 cells at 0.05 to 50 uM measured after 12 hrs by Western blot analysis; format: functional, cell-based
Procedure, shortened: (§4)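 DU-145 cells in DMEM treated 0.05–50 μM for 12 h, DMSO/water vehicle control; lysates quantified by BCA, 20 μg protein on 10% Bis-Tris SDS-PAGE, transferred to PVDF, blocked with 3% BSA, primary antibody overnight, secondary 1 h, chemiluminescent detection, band densitometry; three independent assays, one-way ANOVA with Dunnett's test.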

DU-145 [21] = test: Decrease in NF-KappaB p65 subunit expression in human DU145 cells at 0.05 to 50 uM measured after 12 hrs by Western blot analysis; format: functional, cell-based; procedure, shortened: as §4
DU-145 [22] = test: Decrease in IKK alpha expression in human DU145 cells measured after 12 hrs by Western blot analysis; format: functional, cell-based; procedure, shortened: as §4
DU-145 [23] = test: Decrease in IKKbeta expression in human DU145 cells measured after 12 hrs by Western blot analysis; format: functional, cell-based; procedure, shortened: as §4
DU-145 [24] = test: Decrease in ICAM1 expression in human DU145 cells after 12 hrs by Western blot analysis; format: functional, cell-based; procedure, shortened: as §4
DU-145 [25] = test: Induction of ROS generation in human DU145 cells at 0.5 to 50 uM measured after 5 hrs by DCFHDA probe based fluorescence assay; format: functional, cell-based
Procedure, shortened: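 DU-145 cells seeded at 5×10^4/mL, treated 0.5–50 μM, incubated at 37 °C for 5 h; DCFH-DA 10 μM added; fluorescence at excitation 485 / emission 530 nm vs DMSO control; triplicate, two independent experiments, one-way ANOVA with Dunnett's test.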

DU-145 [26] = test: Induction of apoptosis in human DU145 cells assessed as reduction in Bcl2 protein expression at 5 to 50 uM measured after 12 hrs by Western blot analysis; format: functional, cell-based; procedure, shortened: as §4
DU-145 [27] = test: Induction of apoptosis in human DU145 cells assessed as increase in PARP1 protein expression at 5 to 50 uM measured after 12 hrs by Western blot analysis; format: functional, cell-based; procedure, shortened: as §4
DU-145 [28] = test: Induction of apoptosis in human DU145 cells assessed assessed as caspase 3/7 activity after 5 hrs by caspase-Glo 3/7 reagent based luminescence assay; format: functional, cell-based
Procedure, shortened: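 DU-145 cells at 1×10^4 per well treated 0.08–8 μM for 5 h, DMSO/water vehicle; Caspase-Glo 3/7 reagent added, 2 h incubation, luminescence read; three independent assays, one-way ANOVA with Dunnett's test.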

DU-145 [29] = test: Induction of apoptosis in human DU145 cells assessed assessed as increase in caspase 3 expression at 0.05 to 50 uM after 12 hrs by Western blot analysis; format: functional, cell-based; procedure, shortened: as §4
DU-145 [30] = test: Induction of apoptosis in human DU145 cells assessed assessed as increase in caspase 7 expression at 0.05 to 50 uM after 12 hrs by Western blot analysis; format: functional, cell-based; procedure, shortened: as §4
[31] = target: Sodium/potassium-transporting ATPase (Homo sapiens) (UniProt P05023+P14415+P05026+P50993+P54709+P13637+Q13733+P54710); test: Inhibition of Na+/K+ ATPase pump in human DU145 cells assessed as increase in intracellular calcium level at 50 uM measured after 5 hrs by Fura-2/AM dye based fluorescence assay; format: cell-based
Procedure, shortened: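 DU-145 cells at 1×10^4 per well treated 5 h (0–50 μM), DMSO/water negative control; medium removed, loaded with 5 μM fura-2 AM then 2.5 mM probenecid; intracellular Ca2+ from emission 510 nm ratio at 340/380 nm excitation; two independent experiments.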

Danio rerio [32] = species: Danio rerio; test: Downregulation of NF-kappaB p65 expression in zebrafish at 0.6 to 15 uM by Western blot analysis; format: functional, organism-based
Procedure, shortened: (§5)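 Zebrafish larvae at 72 hpf exposed for 3 h to a range of concentrations, frozen on dry ice and homogenised; BCA protein assay, 20 μg on 10% Bis-Tris SDS-PAGE, PVDF transfer, 3% BSA block, primary antibody overnight, secondary 1 h, chemiluminescent detection, densitometry.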

Danio rerio [33] = species: Danio rerio; test: Downregulation of IKKalpha expression in zebrafish at 0.6 to 15 uM by Western blot analysis; format: functional, organism-based; procedure, shortened: as §5
Danio rerio [34] = species: Danio rerio; test: Effect on NF-KappaB p50 expression in zebrafish at 0.6 to 15 uM by Western blot analysis; format: functional, organism-based; procedure, shortened: as §5
Danio rerio [35] = species: Danio rerio; test: Effect on IKKbeta expression in zebrafish at 0.6 to 15 uM by Western blot analysis; format: functional, organism-based; procedure, shortened: as §5
Danio rerio [36] = species: Danio rerio; test: Increase in caspase 3 level in zebrafish at 0.6 to 15 uM by Western blot analysis; format: functional, organism-based; procedure, shortened: as §5
Danio rerio [37] = species: Danio rerio; test: Effect on caspase 7 level in zebrafish at 0.6 to 15 uM by Western blot analysis; format: functional, organism-based; procedure, shortened: as §5
[38] = Toxicity in zebrafish assessed as effect on intracellular calcium level at 50 uM measured after 5 hrs by Fura-2/AM dye based fluorescence assay; format: cell-based, Danio rerio; details: in vivo
[39] = Toxicity in 24 hrs post fertilized zebrafish embryo assessed as malformation of spine curvature at 50 uM measured after 24 hrs by microscopic analysis; design: species or system Danio rerio; details: in vivo
Procedure, shortened: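 Zebrafish embryos raised in an automated housing system at 28 °C to 24 hpf, then exposed for 24 h to test agent at 50 μM in vehicle (1% DMSO in water). Digoxin and cycloheximide at 50 μM served as positive controls, with an untreated control. Morphology was then inspected and photographed by light microscopy.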

C[C@H]1O[C@@H](O[C@H]2CC[C@]3(C)[C@H]4CC[C@]5(C)[C@@H](C6=CC(=O)OC6)CC[C@]5(O)[C@@H]4CC[C@]3(O)C2)C[C@H](O)[C@@H]1O[C@@H]1O[C@H](CO)[C@@H](O)[C@H](O)[C@H]1O
Activity (DU-145 [1]): Active
Activity [2]: Non-Toxic
Activity [3]: Non-Toxic
Activity [4]: Non-Toxic
Activity [5]: Non-Toxic
Activity [6]: Non-Toxic
Activity [7]: Non-Toxic
Activity (HT-29): Dose-dependent effect
IC50 (HT-29; HT-29, 72 h): 120 nM
Activity (HeLa): Dose-dependent effect
IC50 (HeLa): 190 nM
Activity (DU-145 [8]): Dose-dependent effect
IC50 (DU-145 [8]; DU-145, 72 h): 80 nM
Activity (PC-3): Dose-dependent effect
IC50 (PC-3; PC-3, 72 h): 200 nM
Activity (MCF7): Dose-dependent effect
IC50 (MCF7): 100 nM
IC50 (MDA-MB-231): 200 nM
IC50 [9]: 2700 nM
Ratio IC50 [10]: 22.5
IC50 (DU-145 [11]): 11200 nM
IC50 (DU-145 [12]): 1200 nM
Activity (DU-145 [13]): Active
Activity (DU-145 [14]): Active
Activity (DU-145 [15]): Active
Activity (DU-145 [16]): Active
Activity (DU-145 [17]): Active
Activity (DU-145 [18]): Active
IC50 (DU-145 [19]): 300 nM
inhibition (DU-145 [20]): Active
inhibition (DU-145 [21]): Active
inhibition (DU-145 [22]): Dose-dependent effect
inhibition (DU-145 [23]): Dose-dependent effect
Activity (DU-145 [24]): Dose-dependent effect
Activity (DU-145 [25]): Active
Activity (DU-145 [26]): Active
Activity (DU-145 [27]): Active
Activity (DU-145 [28]): Dose-dependent effect
Activity (DU-145 [29]): Active
Activity (DU-145 [30]): Active
inhibition [31]: Active
Activity (Danio rerio [32]): Active
Activity (Danio rerio [33]): Active
Activity (Danio rerio [34]): inactive
Activity (Danio rerio [35]): inactive
Activity (Danio rerio [36]): Active
Activity (Danio rerio [37]): inactive
Activity [38]: Non-Toxic

C[C@H]1O[C@@H](O[C@H]2[C@@H](O)C[C@H](O[C@H]3[C@@H](O)C[C@H](O[C@H]4CC[C@@]5(C)[C@H](CC[C@@H]6[C@@H]5C[C@@H](O)[C@]5(C)[C@@H](C7=CC(=O)OC7)CC[C@]65O)C4)O[C@@H]3C)O[C@@H]2C)C[C@H](O)[C@@H]1O [DIGOXIN]
Activity [39]: Toxic
inhibition [31]: Active

Cc1c2ccncc2c(C)c2c1[nH]c1ccccc12 [ELLIPTECINE]
IC50 (MCF7): 800 nM
